HSV augment: HSV replication enhancement | HSV replication augmentation in cells, fold increase | maximum fold increase | AID 1956 | 220,000 compounds, 0.005% hits; in the data active means maximum fold increase above about 1.5; tested in PC3 cells
b-catenin transl: beta-catenin nuclear translocation modulation | HeLa beta-catenin nuclear translocation, immunofluorescence imaging | nuclear translocation activity, % at 5 µM | 190,000 compounds, 0.3% hits;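 active means nuclear translocation activity above 50% at 5 µM, with a well cell count of 50 or more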;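 further: per-cell ratio of nuclear to cytoplasmic median beta-catenin stain intensity; plate controls were DMSO negative control for no effect and GSK-3 inhibitor IX positive control for full effect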
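Technique: fluorescence imaging of beta-catenin antibody stain plus DAPI / Material: human HeLa cell line / Incubation: compound treatment 24 h, 37°C, 5% CO2 / Read-out basis: % activation of per-cell nuclear versus cytoplasmic median beta-catenin signal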
L major viab: inhibitors of Leishmania major promastigote growth | inhibition, % at 10 µM | 200,000 compounds, 9% hits | AID 1063 | Leishmania major promastigotes, resazurin fluorescence viability; in the data active means inhibition above about 50%;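 further: promastigotes grown with compound for 44 hours at 28 °C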
MT stabilizer: microtubule stabilizers in HeLa cells; HeLa tubulin immunostaining HCS, 24 h; share of cells brighter than vehicle mean+2SD; % tubulin-high responders, % at 10 µM; 200,000 compounds, 0.83% hits; AID 2205;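 active means plate Z-score above 3 for both tubulin-high and condensed-nucleus cell shares, with cell loss under 80%, at 10 µM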;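 further: anti alpha tubulin signal scored within the nucleus-defined area of each cell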
Dynein cargo inh: dynein cargo transport inhibition. z-score, hits read low. 220,000 compounds, 0.47% hits. 3617.4 mouse cells, GR-EGFP nuclear translocation imaging; test concentration mostly 20 µM; stimulated with dexamethasone, 1 µM; hits give low values;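 active means plate z-score of nuclear minus cytoplasmic receptor signal below a set negative limit, without overly bright fluorescence or cell loss, cut at about -3.5 in these data, passing the limit was not always enough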;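 further: z-score of nuclear minus cytoplasmic ring GR-EGFP intensity difference per well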
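Buffer or medium: Induction medium lacking tetracycline, stripped serum | Also added: Dexamethasone agonist, 1.0 µM final, for 30 min | Timing: 48 h induction, 1 h compound, 30 min dex at 37 °C | Detection: Formaldehyde fixation, Hoechst nuclear stain, 10x automated fluorescence imaging | Measure: Nuclear versus cytoplasmic GR-EGFP signal, averaged per well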
Starred values were filed as active, the others as inactive; i = inactive; x = not tested or not shown. The list is not random: actives were taken first. Their share in the collection is about 8.9%.

SMILES	HSV augment	b-catenin transl	L major viab	MT stabilizer	Dynein cargo inh
COc1ccc(N2CCN(C(=O)c3ccc(NS(=O)(=O)c4cccs4)cc3)CC2)cc1	i	0	13	2	1
CC1=CC(=Nc2c(C)n(C)n(-c3ccccc3)c2=O)C=C(C)C1=O	i	-1	72*	4	-1.3
O=C(/C=C/c1ccccc1Cl)N(Cc1ccc(Cl)cc1)C1CCS(=O)(=O)C1 (stereo not given)	i	-1	79*	2	-0.14
CCCC(=O)NC(c1ccco1)c1cc([N+](=O)[O-])c2cccnc2c1O (stereo not given)	i	0	4	3	-0.33
CCC(=O)c1ccc(OCC(O)CN2CCOCC2)cc1 (stereo not given)	i	1	-6	3	-0.93
O=C1Cc2ccccc2C(=O)N1OCc1ccc(Cl)cc1Cl	i	-6	13	8	1.2
O=C(/C=C/c1cccc([N+](=O)[O-])c1)c1cccs1	i	1	89*	2	-0.87
CCCCCCC(=O)Nc1nc(C)c(-c2csc(Nc3ccc(Cl)cc3)n2)s1	i	6	52*	3	1.2
Cc1ccc(S(=O)(=O)NCc2ccc(C(=O)NCCN(Cc3ccccc3)C(C)C)cc2)cc1	i	0	67*	3	2.6
CCOc1ccc(Br)cc1S(=O)(=O)Nc1ccc(C(=O)OCC(=O)N(C)c2ccccc2)cc1	i	2	-10	3	-0.8
CN(C)S(=O)(=O)c1cccc(NC(=O)CNC2CCCCC2)c1	i	-2	x	x	0.27
CCCCNc1ncnc2c1cnn2-c1ccc(Cl)cc1	i	48	1	18*	-0.45
CCOC(=O)c1cnc(SC)nc1Sc1ccccc1Cl	i	x	-4	1	0.64
O=C(c1ccc(Cl)cc1)N1CCC(c2nc(-c3cccs3)no2)CC1	i	-7	87*	2	-0.33
C=CCSc1nc2sc(C)c(C)c2c(=O)n1CC=C	i	0	0	2	0.29
COc1cccc(NC(=S)N2CCN(C/C=C/c3ccccc3)CC2)c1	i	-1	95*	3	0.25
OCC1(Cc2ccccc2)CCCN(Cc2ccc(-c3ccco3)cc2)C1 (stereo not given)	i	1	80*	2	-0.34
CC(=O)Oc1ccc(Cl)cc1/C=C/c1ccc2ccccc2n1	i	0	55*	5	-1.8
Cc1cc(C(=O)C(C)OC(=O)C2=NNC(=O)CC2)c(C)n1-c1ccc(OC(F)F)cc1 (stereo not given)	i	-2	99*	2	-0.23
COc1ccc(C2CC3(CC(C)(C)NC(=S)N3)Oc3cc(O)cc(C)c32)cc1OC (stereo not given)	i	0	1	3	-0.15
NC(=O)N/N=C\c1cc(Br)ccc1O	i	-2	-12	4	-0.97
O=C(COc1ccccc1Cl)NCCCN1CCOCC1	i	1	80*	4	-0.13
Cc1sc(NC(=O)C2C3CCC(C3)C2C(=O)O)c(C(N)=O)c1-c1ccc(C(C)(C)C)cc1 (stereo not given)	i	x	57*	4	0.91
Cc1nc2c(-c3ccc(F)cc3)c(C)nn2c(C)c1CCC(=O)Nc1ccc(F)cc1F	i	2	x	x	-0.54
CN1CCN(C(=S)C(=O)Nc2ccccc2)CC1	i	0	5	1	-1
SMILES	HSV augment	b-catenin transl	L major viab	MT stabilizer	Dynein cargo inh
Cc1ccc(S(=O)(=O)C/N=C(/NC(=S)N(c2ccccc2)c2ccccc2)c2ccccc2)cc1	i	x	4	1	-0.59
O=C(O)c1cccc(-n2nnnc2SCc2ccccn2)c1	i	-1	-4	3	0.12
CC(C)(C)c1ccc(Cn2c(=N)n(CC(O)c3ccco3)c3ccccc32)cc1 (stereo not given)	x	-1	100*	9.5*	-0.032
Cc1ccc(NC(=O)CNc2ccccc2CN(C)C2CCCCC2)cc1	i	-4	60*	5	0.94
Cc1ccccc1Nc1c(-c2ccccn2)nc2c(C)cccn12	i	-1	37	4	-0.14
Cc1nc2c(-c3ccccc3)c(C)nn2c(N)c1-c1ccccc1	i	0	100*	4	0.44
Cc1ccc(CNCc2cccnc2)s1	i	-2	66*	2	-0.42
COc1cc(COCC(O)CN2CCN(Cc3ccccc3)CC2)cc(OC)c1OC (stereo not given)	i	0	88*	8	0.6
CC(C(=O)NCCC1=CCCCC1)N1C(=O)c2ccccc2C1=O (stereo not given)	i	x	-7	6	-0.075
COc1ccc(Br)c(C(=O)N2CCN(S(=O)(=O)/C=C/c3ccccc3)CC2)c1	i	-4	3	3	0.39
NC(N)=N/N=C/c1ccc(OCc2ccccc2)cc1	i	17	101*	18	-1.9
O=C(NC1CCCCCC1)c1c2c(nc3ccccc13)CCN(Cc1ccccc1)C2	i	-3	20	3	-0.25
CCOC(=O)c1c(C)nc2sc3c(=O)n(-c4ccc(C(C)=O)cc4)cnc3c2c1-c1ccc(Cl)cc1	i	-4	49	2	0.73
CSc1ncc(CN2CCN(C3CCCCC3)C(CCO)C2)cn1 (stereo not given)	i	1	-6	3	-0.46
CCc1cccc(NC(=O)Cn2c(-c3ccccc3)cc(C(C)=O)c2C)c1	i	-6	-1	3	0.63
CCOc1cc(CNn2nnnc2N)cc(Cl)c1OCC(=O)NC(C)(C)C	i	0	3	3	-1.2
COc1ccc(/C=C2\SC(=NCc3ccccc3)N(Cc3ccccc3)C2=O)cc1OC	i	3	2	1	0.48
O=c1[nH]c(CSc2ccccn2)nc2ccccc12	x	-1	-2	6	-0.92
CC(/C=C/c1ccco1)=N\NC(=O)c1cccc(Cl)c1	i	1	7	2	0.024
Cc1ccc(CSc2ccc3nnc(-c4cccnc4)n3n2)cc1	i	0	4	3	0.39
COCCn1nnnc1C(c1ccccc1OC)N1CCc2ccccc2C1 (stereo not given)	i	x	85*	2	-0.04
COC(=O)c1cc2sccc2n1CC(=O)Nc1ccc(OC)c(OC)c1OC	i	2	1	6	0.49
O=C(/C=C/c1ccco1)NCCCN1CCN(CCCNC(=O)/C=C/c2ccco2)CC1	i	0	-6	2	-0.4
Cc1ccc(/C(N)=N/OC(=O)Cc2ccccc2)cc1	x	-2	-9	2	0.53
CC(C)CNC(=S)NC1CC2CCCC(C1)N2Cc1cccs1 (stereo not given)	i	-1	94*	3	0.39
Cc1cccc2nc(COc3ccc4ccccc4c3Br)cn12	i	2	x	x	-0.85
CS(=O)(=O)Oc1ccc2c(c1)O/C(=C\c1cccnc1)C2=O	i	-3	x	x	1.1
COc1ccc(NS(=O)(=O)c2cccc(Cl)c2Cl)cc1S(=O)(=O)N1CCCCC1	i	-1	2	6	0.75

Screening data: PubChem, several laboratories
